Reference: ChEMBL document CHEMBL1154048, “Design, synthesis and pharmacological evaluation of new 1-[3-(4-arylpiperazin-1-yl)-2-hydroxy-propyl]-3,3-diphenylpyrrolidin-2-one derivatives with antiarrhythmic, antihypertensive, and alpha-adrenolytic activity” (Eur J Med Chem, 2009)
The source made the active and inactive calls.

Legend:
Rattus norvegicus [1] = test: Antiarrhythmic activity against adrenaline-induced arrhythmia in iv dosed rat assessed as inhibition of cardiac rhythm disturbance administered 15 mins before adrenaline challenge; type: functional; settings: Heart
Summary of the method: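 Rats anaesthetized with thiopental 60 mg/kg ip received the compound i.v. 15 min before an i.v. adrenaline challenge. Rhythm disturbances were recorded for 15 min after adrenaline. Activity was defined as absence of premature beats and inhibition of disturbances versus controls. ED50 values, with confidence limits, were derived by Litchfield–Wilcoxon from three groups of six animals.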

[2] = molecular target: T1, Adrenergic receptor alpha-2 (Rattus norvegicus, UniProt P22086+P19328+P22909); test: Displacement of [3H]clonidine from alpha2 adrenergic receptor in rat cerebral cortex by liquid scintillation counting; type: tissue-based
T1 sequence (P22086 whole entry): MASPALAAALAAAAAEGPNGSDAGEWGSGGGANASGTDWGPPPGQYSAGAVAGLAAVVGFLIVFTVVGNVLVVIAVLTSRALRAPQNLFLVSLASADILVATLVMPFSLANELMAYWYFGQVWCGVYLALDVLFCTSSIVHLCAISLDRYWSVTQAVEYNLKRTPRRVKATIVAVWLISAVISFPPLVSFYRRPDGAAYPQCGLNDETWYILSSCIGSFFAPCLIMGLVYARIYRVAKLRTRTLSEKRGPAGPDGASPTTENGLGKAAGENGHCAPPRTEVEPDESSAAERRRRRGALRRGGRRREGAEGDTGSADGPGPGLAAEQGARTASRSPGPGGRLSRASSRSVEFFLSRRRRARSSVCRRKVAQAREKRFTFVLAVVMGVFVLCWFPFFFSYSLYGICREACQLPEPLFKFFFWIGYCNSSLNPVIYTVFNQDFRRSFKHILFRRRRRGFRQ
T1 sequence (P19328 whole entry): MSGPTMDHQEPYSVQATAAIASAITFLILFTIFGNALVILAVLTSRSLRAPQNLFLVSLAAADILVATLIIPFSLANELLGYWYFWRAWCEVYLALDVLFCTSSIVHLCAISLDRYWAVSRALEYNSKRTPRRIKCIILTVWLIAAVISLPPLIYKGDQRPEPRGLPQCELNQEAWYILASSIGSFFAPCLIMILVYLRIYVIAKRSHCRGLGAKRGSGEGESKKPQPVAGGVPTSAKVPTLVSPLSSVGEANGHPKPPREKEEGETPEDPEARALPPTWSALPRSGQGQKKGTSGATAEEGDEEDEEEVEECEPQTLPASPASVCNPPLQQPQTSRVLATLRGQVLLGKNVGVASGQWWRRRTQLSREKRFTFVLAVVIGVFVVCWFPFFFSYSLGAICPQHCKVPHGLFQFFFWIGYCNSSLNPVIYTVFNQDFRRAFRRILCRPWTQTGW
T1 sequence (P22909 whole entry): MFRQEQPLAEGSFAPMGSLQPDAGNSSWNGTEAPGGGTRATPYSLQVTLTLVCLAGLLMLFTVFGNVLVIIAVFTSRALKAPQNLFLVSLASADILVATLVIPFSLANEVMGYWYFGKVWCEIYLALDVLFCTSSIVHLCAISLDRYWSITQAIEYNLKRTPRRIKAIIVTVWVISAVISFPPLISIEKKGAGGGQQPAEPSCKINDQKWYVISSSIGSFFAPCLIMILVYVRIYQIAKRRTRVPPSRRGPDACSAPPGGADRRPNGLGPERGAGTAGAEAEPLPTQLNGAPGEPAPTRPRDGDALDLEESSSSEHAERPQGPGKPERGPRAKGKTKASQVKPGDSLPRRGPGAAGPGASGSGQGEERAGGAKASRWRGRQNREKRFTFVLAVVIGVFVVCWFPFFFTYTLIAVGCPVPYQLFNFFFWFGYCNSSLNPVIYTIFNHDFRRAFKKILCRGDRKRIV
Summary of the method: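 Rat cerebral cortex membranes were prepared in ice-cold 50 mM Tris–HCl pH 7.6 (20 000 × g, 20 min, 0–4 °C, washed twice). They were incubated with [3H]clonidine 2 nM and seven to eight compound concentrations (10^-11–10^-4 M), with excess unlabelled clonidine defining nonspecific binding. Samples were glass-fiber filtered and counted by liquid scintillation, in duplicate. Ki was calculated by Cheng–Prusoff.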

Rattus norvegicus [3] = test: Hypotensive activity in normotensive Wistar rat assessed as decrease in diastolic blood pressure at 20 mg/kg, iv administered as single dose; type: functional, organism-based; parameters: dose 20 mg/kg; settings: Artery
Rattus norvegicus [4] = organism: Rattus norvegicus; test: Hypotensive activity in Wistar rat assessed as reduction in norepinephrine-induced systolic blood pressure response; type: functional, organism-based; settings: Artery
Summary of the method: (§1)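 In anaesthetized rats, pressor responses were evoked by i.v. epinephrine, norepinephrine or methoxamine. Blood pressure was recorded through a heparin-saline-filled cannula in the carotid artery.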

Rattus norvegicus [5] = organism: Rattus norvegicus; test: Hypotensive activity in Wistar rat assessed as reduction in methoxamine-induced systolic blood pressure response; type: functional, organism-based; settings: Artery; summary of the method: as §1
[6] = molecular target: T2, Adrenergic receptor alpha-1 (Rattus norvegicus, UniProt P15823+P23944+P43140); test: Displacement of [3H]prazosin from alpha1 adrenergic receptor in rat cerebral cortex by liquid scintillation counting; type: tissue-based
T2 sequence (P15823 whole entry): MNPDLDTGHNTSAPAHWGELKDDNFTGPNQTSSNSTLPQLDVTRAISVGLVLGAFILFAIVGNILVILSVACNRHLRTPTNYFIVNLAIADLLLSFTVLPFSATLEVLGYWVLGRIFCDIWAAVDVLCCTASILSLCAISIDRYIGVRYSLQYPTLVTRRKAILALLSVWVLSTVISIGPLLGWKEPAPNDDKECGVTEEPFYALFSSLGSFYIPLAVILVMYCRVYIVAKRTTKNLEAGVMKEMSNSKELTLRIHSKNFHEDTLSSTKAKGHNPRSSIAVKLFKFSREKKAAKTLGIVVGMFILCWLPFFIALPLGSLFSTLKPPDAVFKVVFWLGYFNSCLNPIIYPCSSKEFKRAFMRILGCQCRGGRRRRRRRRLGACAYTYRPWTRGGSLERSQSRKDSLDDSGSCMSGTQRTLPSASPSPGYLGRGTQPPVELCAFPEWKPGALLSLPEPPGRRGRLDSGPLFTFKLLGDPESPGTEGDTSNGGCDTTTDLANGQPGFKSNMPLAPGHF
T2 sequence (P23944 whole entry): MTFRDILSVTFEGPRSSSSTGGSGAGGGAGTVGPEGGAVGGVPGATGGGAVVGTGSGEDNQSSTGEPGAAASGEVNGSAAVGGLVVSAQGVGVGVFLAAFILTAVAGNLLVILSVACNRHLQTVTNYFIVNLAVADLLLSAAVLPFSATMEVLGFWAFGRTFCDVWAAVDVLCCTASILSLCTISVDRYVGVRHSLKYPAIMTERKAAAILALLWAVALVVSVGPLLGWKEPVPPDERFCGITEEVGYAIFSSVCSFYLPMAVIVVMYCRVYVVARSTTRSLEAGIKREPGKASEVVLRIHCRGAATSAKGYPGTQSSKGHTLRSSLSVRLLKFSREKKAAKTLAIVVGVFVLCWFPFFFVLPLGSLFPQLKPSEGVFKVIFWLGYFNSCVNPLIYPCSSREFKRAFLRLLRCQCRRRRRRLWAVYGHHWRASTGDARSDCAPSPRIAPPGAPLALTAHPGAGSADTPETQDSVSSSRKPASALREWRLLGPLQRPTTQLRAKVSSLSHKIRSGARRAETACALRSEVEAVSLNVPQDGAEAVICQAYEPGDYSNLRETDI
T2 sequence (P43140 whole entry): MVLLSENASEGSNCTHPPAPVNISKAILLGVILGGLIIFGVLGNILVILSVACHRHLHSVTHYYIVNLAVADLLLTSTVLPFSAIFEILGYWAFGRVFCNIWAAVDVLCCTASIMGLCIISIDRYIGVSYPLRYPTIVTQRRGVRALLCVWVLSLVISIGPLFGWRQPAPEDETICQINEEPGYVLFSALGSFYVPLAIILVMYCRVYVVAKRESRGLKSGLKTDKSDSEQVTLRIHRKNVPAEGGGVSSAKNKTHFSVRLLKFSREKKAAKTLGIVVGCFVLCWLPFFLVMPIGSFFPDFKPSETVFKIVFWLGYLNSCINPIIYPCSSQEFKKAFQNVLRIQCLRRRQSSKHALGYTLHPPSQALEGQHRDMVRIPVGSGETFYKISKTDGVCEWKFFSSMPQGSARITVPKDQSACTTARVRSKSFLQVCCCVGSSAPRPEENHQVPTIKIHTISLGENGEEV
Summary of the method: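 Rat cerebral cortex was homogenized in ice-cold 50 mM Tris–HCl pH 7.6, centrifuged 20 000 × g for 20 min at 0–4 °C, and washed once more. Membranes were incubated with [3H]prazosin 0.2 nM and seven to eight compound concentrations (10^-11–10^-4 M), with phentolamine defining nonspecific binding. Bound ligand was filtered on glass fiber and counted by liquid scintillation. Runs were in duplicate, and Ki was calculated by Cheng–Prusoff.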

Rattus norvegicus [7] = organism: Rattus norvegicus; test: Hypotensive activity in Wistar rat assessed as reduction in epinephrine-induced systolic blood pressure response; type: functional, organism-based; settings: Artery; summary of the method: as §1
Rattus norvegicus [8] = test: Hypotensive activity in normotensive Wistar rat assessed as decrease in systolic blood pressure at 20 mg/kg, iv administered as single dose; type: functional, organism-based; parameters: dose 20 mg/kg; settings: Artery

Compound | ED50 (Rattus norvegicus [1]) | pKi [2] | Activity (Rattus norvegicus [3]) | Activity (Rattus norvegicus [4]) | Activity (Rattus norvegicus [5]) | pKi [6] | Activity (Rattus norvegicus [7]) | Activity (Rattus norvegicus [8])
c1ccc(CC2=NCCN2)cc1 [TOLAZOLINE] | 1.05 mg/kg | – | – | – | – | – | – | –
CC(C)NCC(O)COc1cccc2ccccc12 (stereo not given) [PROPRANOLOL] | 7.6 mg/kg | – | – | – | – | – | – | –
Cl.Cl.O=C1N(CC(O)CN2CCN(c3ccc(F)cc3)CC2)CCC1(c1ccccc1)c1ccccc1 (stereo not given) | – | 5.32 | inactive | inactive | inactive | 5.68 | inactive | inactive
O=C1CCCN1CC(O)CN1CCN(c2ccccc2)CC1 (stereo not given) | 7.6 mg/kg | 4.54 | – | – | – | 5.72 | – | –
O=C1CCCN1CC(O)CN1CCN(C(c2ccccc2)c2ccccc2)CC1 (stereo not given) | inactive | 5.27 | – | – | – | 6.57 | – | –
